“And” between values parts separate entries of the source, which are not always exact repeats. Identical values can stand only once. Like-named read-outs stand apart in the source and are kept apart here.

Experiment [1] deals with H. anomala cells (alternative oxidase pathway). As to the kind of experiment: Induction of cyanide-resistant respiration in H. anomala cells. Particulars: 10 μM inhibitor, cells shaken aerobically at 30°C for 2 hours; None = 0.181. The class given is cell-based, Hansenula (Pichia) anomala.
Experiment [2] deals with cytochrome b in H. anomala mitochondria. As to the kind of experiment: Reduction of cytochrome b in H. anomala mitochondria. In kind it is biochemical, Hansenula (Pichia) anomala.
Experiment [3] concerns H. anomala mitochondria. The experiment can be described thus: Superoxide anion generation in H. anomala mitochondria. In kind it is biochemical, Hansenula (Pichia) anomala. Summed up:
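Pre-incubated at 30°C in a chemiluminescence reader, then succinate added and inhibitors added in sequence. Read-out was the chemiluminescence peak-height increase sensitive to 0.5 µM superoxide dismutase.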

The subject of experiment [4] is rat liver mitochondria. The experiment can be described thus: Succinate-dependent O2 uptake activity in rat liver mitochondria. The class given is biochemical.
The target in experiment [5] is T1, Rieske iron-sulfur protein of Rb. capsulatus cytochrome bc1 complex (Rhodobacter capsulatus, UniProt D5ANZ2+D5ANZ3).
T1 sequence (D5ANZ3 1-437): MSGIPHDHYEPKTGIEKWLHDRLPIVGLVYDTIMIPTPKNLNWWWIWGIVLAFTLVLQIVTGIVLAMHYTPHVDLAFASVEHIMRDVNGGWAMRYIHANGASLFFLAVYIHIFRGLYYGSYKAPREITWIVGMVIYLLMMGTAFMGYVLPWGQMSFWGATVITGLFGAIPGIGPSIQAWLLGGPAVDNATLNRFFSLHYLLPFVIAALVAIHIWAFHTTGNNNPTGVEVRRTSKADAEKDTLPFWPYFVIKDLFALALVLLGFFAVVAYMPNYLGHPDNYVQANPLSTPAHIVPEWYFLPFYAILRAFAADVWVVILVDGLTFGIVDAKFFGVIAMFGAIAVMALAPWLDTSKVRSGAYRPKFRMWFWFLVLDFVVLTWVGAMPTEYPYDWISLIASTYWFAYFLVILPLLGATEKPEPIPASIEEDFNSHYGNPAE
T1 sequence (D5ANZ2 1-191): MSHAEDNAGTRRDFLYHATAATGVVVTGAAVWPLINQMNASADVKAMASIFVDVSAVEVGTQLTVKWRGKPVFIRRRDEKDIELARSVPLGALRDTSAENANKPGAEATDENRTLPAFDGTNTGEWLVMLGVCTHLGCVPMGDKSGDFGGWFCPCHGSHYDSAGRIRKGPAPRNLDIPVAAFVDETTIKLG
T1 sequence (D5ANZ4 22-279 partner): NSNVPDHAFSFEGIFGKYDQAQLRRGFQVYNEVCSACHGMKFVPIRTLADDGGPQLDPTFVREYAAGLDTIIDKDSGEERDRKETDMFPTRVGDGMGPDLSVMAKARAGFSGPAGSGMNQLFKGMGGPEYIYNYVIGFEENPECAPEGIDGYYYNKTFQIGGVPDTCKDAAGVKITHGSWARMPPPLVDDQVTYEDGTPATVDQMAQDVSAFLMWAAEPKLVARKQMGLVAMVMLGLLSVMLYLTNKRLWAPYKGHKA
The experiment can be described thus: EPR spectra of the reduced Rieske iron-sulfur protein in chromatophore membranes. The conditions noted are these: 10 to 30 μM inhibitor, ascorbate-reduced chromatophore membranes, 20 K. The class given is binding.

In experiment [6] the target is purified bovine cytochrome bc1 complex (Bos taurus, UniProt P00157+P13272). As to the kind of experiment: Cytochrome reduction by DBH2 in purified bovine cytochrome bc1 complex. In kind it is biochemical.
Experiment [7] concerns the target T2, Rb. capsulatus cytochrome bc1 complex (Rhodobacter capsulatus, UniProt D5ANZ2+D5ANZ3).
T2 sequence (D5ANZ3 1-437): T1 sequence (D5ANZ3 1-437)
T2 sequence (D5ANZ2 1-191): T1 sequence (D5ANZ2 1-191)
T2 sequence (D5ANZ4 22-279 partner): T1 sequence (D5ANZ4 22-279 partner)
The class given is biochemical. The conditions noted are these: for Inhibition of re-reduction of cytochromes c (Qo site forward reaction): pH 7.0, Eh 100 mV. Summed up:
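Rb. capsulatus chromatophores normalised to reaction centre (0.28 µM), with redox mediators and 2.5 µM valinomycin. Qo forward: 50 mM MOPS pH 7.0, 100 mM KCl, Eh 100 mV. Qi reverse: 50 mM glycine-NaOH pH 9.5, 100 mM KCl, 10 µM myxothiazol, Eh 125 mV.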

Setting [8] is: 10 μM antimycin A3 added after 15 mM succinate + 10 μM ascochlorin.
Setting [9] is: 10 μM inhibitor added after 15 mM succinate.
Setting [10] is: 10 μM inhibitor added after 15 mM succinate + 10 μM antimycin A3.

On to `CCCC[C@H]1C(=O)O[C@H](C)[C@H](NC(=O)c2cccc(NC=O)c2O)C(=O)O[C@@H](C)[C@@H]1OC(=O)CC(C)C` [Antimycin A3], for which the “CN−-resistant O2 uptake activity” value in experiment [1] was 7.77 nmol O2/min/mg wet cells. Moreover, the “ΔA 560–575 × 10^2 (cytochrome b reduction)” value in experiment [2] (setting [8]) was 0.94; in experiment [2] (10 μM antimycin A3 added after 15 mM succinate + 10 μM myxothiazol), 1.08; in experiment [2] (setting [9]), 1.27 and 1.28. In addition, the “Chemiluminescence Intensity (superoxide anion generation)” value (shortened to “Chemiluminescence Intensity”) was 3.6 10^5 counts/min in experiment [3] (setting [8]); 8.8 10^5 counts/min and 9.1 10^5 counts/min in experiment [3] (setting [9]).
In the case of `O=C1C(O)=C([C@H]2CC[C@H](c3ccc(Cl)cc3)CC2)C(=O)c2ccccc21` [Atovaquone], the “CN−-resistant O2 uptake activity” value in experiment [1] is recorded as 0.202 nmol O2/min/mg wet cells.
Same read-out and setting: the value for `CCCCCCCCCC1=C(O)C(=O)c2scnc2C1=O` [NHDBT, nonylhydroxydioxobenzothiazole] was 0.225 nmol O2/min/mg wet cells; that for Funiculosin was 3.12 nmol O2/min/mg wet cells.
Consider `CC(=CCc1c(O)cc(C)c(C=O)c1O)CCC1(C)C(C)CCC(=O)C1C` (centres unmarked) [LL-Z1272 ε], for which the “Inhibition relative to that seen using ascochlorin” value in experiment [4] is reported as “about 1/300”.
For the compound `CC(/C=C/[C@@]1(C)[C@H](C)CCC(=O)[C@@H]1C)=C\Cc1c(O)c(Cl)c(C)c(C=O)c1O` [Ascochlorin], in experiment [5], the “Effect on the Rieske ISP gx EPR transition” value is “changes the gx transition”. The “CN−-resistant O2 uptake activity” value in experiment [1] is given as 7.42 nmol O2/min/mg wet cells. For the same compound, the “Extent of rapid reduction of cytochrome c1” value in experiment [6] (3 μM bovine bc1, 31 μM ascochlorin, DBH2 25 μM, by the first spectrum) is on record as “about 20%”. For the same compound, the “Rapid reduction of cytochrome bH and c1” value in experiment [6] (ascochlorin and antimycin both present, 240 μM ascochlorin) is reported as “about half”. In addition, the “Further decrease of the extent of the fast reactions” value in experiment [6] (ascochlorin increased from 31 to 360 μM, compared to Fig. 4C) is listed as “about a factor of two”. Moreover, the results for the “ΔA 560–575 × 10^2 (cytochrome b reduction)” value in experiment [2] (setting [9]) and in experiment [2] (setting [10]) were 0.92 and 0.85, respectively. In addition, the “Inhibition of re-reduction of cytochromes c (Qo site forward reaction)” value in experiment [7] (1 μM) is “partially”; in experiment [7] (10 μM) it was “fully”. The “Inhibition of Qi site-mediated cytochrome b reduction (reverse reaction)” value in experiment [7] (1 or 10 μM, 10 μM myxothiazol, pH 9.5, Eh 125 mV) is listed as “completely inhibited”. Also, the “Chemiluminescence Intensity” value in experiment [3] (setting [9]) is on record as 2.6 10^5 counts/min; in experiment [3] (setting [10]), 4.6 10^5 counts/min.
`CCCCCC[C@H]1C(=O)O[C@H](C)[C@H](NC(=O)c2cccc(NC=O)c2O)C(=O)O[C@@H](C)[C@@H]1OC(=O)CC(C)C` [antimycin A]: the “Extent of rapid reduction of cytochrome bL” value in experiment [6] (3 μM bovine bc1, 30 μM antimycin A, DBH2 25 μM) is listed as “about 20%”. For the same compound, the “Level of cytochrome b reduction after reoxidation” value in experiment [6] (30 μM antimycin A, within a few minutes) is on record as “about 10%”.
With `C/C=C(C)/C=C/C=C/[C@H](OC)[C@@H](C)[C@@H](OC)[C@@H](C)CCc1oc2c(O)c(OC)cc(OC)c2c(=O)c1C` [Stigmatellin], the “CN−-resistant O2 uptake activity” value in experiment [1] is given as 0.433 nmol O2/min/mg wet cells.
With `CO/C(=C/C(N)=O)[C@H](C)[C@H](/C=C/c1csc(-c2csc([C@@H](C)/C=C/C=C/C(C)C)n2)n1)OC` [Myxothiazol], in experiment [1], the “CN−-resistant O2 uptake activity” value is 0.375 nmol O2/min/mg wet cells. Further, the “ΔA 560–575 × 10^2 (cytochrome b reduction)” value in experiment [2] (setting [9]) is 1.16; in experiment [2] (setting [10]), 1.03. Further, the “Chemiluminescence Intensity” value in experiment [3] (setting [10]) is 5.4 10^5 counts/min.

Values taken from PMC2819552 (Biochimica et biophysica acta, 2009).
